The values that follow come from ChEMBL document CHEMBL1159009, “Anti-influenza virus effect of some propolis constituents and their analogues (esters of substituted cinnamic acids)” (J Nat Prod, 1992).

Each structure is given as a SMILES string. Values after ≈ are worked out from the molar mass of the structure shown.

A short description of data set [1]: Toxicity in hen chorioallantoic membrane assessed as maximum tolerable concentration causing no morphological changes. More on the design: species or system Gallus gallus. The note with it: chicken, read-out: Activity. A digest of the protocol:
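Surviving chorioallantoic membrane cultures (membranes only) from 11-13-day-old embryonated hen's eggs were exposed to increasing concentrations and followed for 72 h. MTC was the highest concentration causing no morphological changes in the CAM.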

The subject of data set [2] is Influenza A virus. The data set is described as follows: microbe, parasite or virus in culture. Format: functional, Chorioallantoic membrane. The note with it: A/Puerto Rico/8/1934(H1N1), 48 h.
Data set [3] deals with Influenza A virus H3N2. The data set is described as follows: microbe, parasite or virus in culture. Type of data set: functional, Influenza A virus (A/Hong Kong/1/1968(H3N2)), Chorioallantoic membrane. The note with it: 48 h.
The subject of data set [4] is Influenza A virus H3N2. Type of data set: functional, Influenza A virus (A/Hong Kong/1/1968(H3N2)), Chorioallantoic membrane.
The subject of data set [5] is Influenza A virus H3N2. Format: functional, Influenza A virus (A/Hong Kong/1/1968(H3N2)), Chorioallantoic membrane. This is another data set of the same source.
For data set [6], the system named is Influenza A virus H3N2. Put plainly: Antiviral activity against influenza A virus (A/Hong Kong/1/1968(H3N2)) infected in hen eggs assessed as hemagglutinination titre level at 1 mg/ml. Type of data set: functional. A digest of the protocol: (§1)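 11-day-old embryonated hen's eggs received 0.2 ml of substance 1 h before infection with A/Hong Kong/1/68 (H3N2) from allantoic fluid. Read-out was the mean geometrical hemagglutination titer, compared with a virus control for each dose.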

Data set [7] deals with Influenza A virus H3N2. Type of data set: functional, Influenza A virus (A/Hong Kong/1/1968(H3N2)), Chorioallantoic membrane. The source holds these as a separate data set.
In data set [8] the test system is Influenza A virus H3N2. The data set is described as follows: Antiviral activity against influenza A virus (A/Hong Kong/1/1968(H3N2)) infected in hen eggs assessed as hemagglutinination titre level at 5 mg/ml. Format: functional. Put shortly:
as §1

The test system of data set [9] is Influenza A virus H3N2. Format: functional, Influenza A virus (A/Hong Kong/1/1968(H3N2)), Chorioallantoic membrane. The source holds these as a separate data set.
For data set [10], the system named is Influenza A virus H3N2. Format: functional, Influenza A virus (A/Hong Kong/1/1968(H3N2)), Chorioallantoic membrane. The source holds these as a separate data set.
Data set [11] deals with Influenza A virus H3N2. Format: functional, Influenza A virus (A/Hong Kong/1/1968(H3N2)), Chorioallantoic membrane. This is another data set of the same source.
Data set [12] concerns Influenza A virus H3N2. The data set is described as follows: Antiviral activity against influenza A virus (A/Hong Kong/1/1968(H3N2)) infected in hen eggs assessed as hemagglutinination titre level at 2.5 mg/ml. Type of data set: functional. A digest of the protocol: as §1
The test system of data set [13] is Influenza A virus H3N2. Format: functional, Influenza A virus (A/Hong Kong/1/1968(H3N2)), Chorioallantoic membrane. The source holds these as a separate data set.
The nature of data set [14]: Toxicity in hen egg assessed as maximum tolerable concentration causing no morphological changes. More on the design: species or system Gallus gallus. The note with it: chicken, read-out: Activity.

On to `COc1cc(/C=C/C(=O)OCCc2ccccc2)ccc1O`, for which the MNTC in [1] came out at 50 µg/mL. The MIC in data set [2] and in data set [3] was > 50 µg/mL throughout.
Regarding `CC(C)CCOC(=O)/C=C/c1ccc(O)c(O)c1`, in data set [1], the MNTC was found to be 50 µg/mL. Also, the MIC in data set [2] and in data set [3] was 25 µg/mL (≈ 99.9 µM) throughout.
Consider `O=C(/C=C/c1ccc(O)c(O)c1)OCc1ccccc1` [BENZYL CAFFEATE], for which the MNTC in [1] amounted to 50 µg/mL. Moreover, the MIC is > 50 µg/mL in data set [2] and 25 µg/mL (≈ 92.5 µM) in [3].
Turning to `COc1cc(/C=C/C(=O)OCc2ccccc2)ccc1O` [BENZYL FERULATE], the MNTC in data set [1] came to 50 µg/mL. The MIC in data set [2] and in data set [3] was > 50 µg/mL throughout.
`O=C(/C=C/c1ccc(O)c(O)c1)OCCc1ccccc1` [CAFFEIC ACID PHENETHYL ESTER]: in [1], the MNTC was 50 µg/mL. The results for the MIC in [2] and in [3] were 50 µg/mL (≈ 176 µM) and 25 µg/mL (≈ 87.9 µM), respectively.
As to `COc1cc(/C=C/C(=O)OCCC(C)C)ccc1O` [ISOPENTYL FERULATE], the values for the deltalog10CCID50 in data set [4], in data set [7] and in data set [10] were 2, 2 and >2.5, respectively. Further, the log10CCID50 was 1.5 in [5], 1.5 in data set [9], 3 in [11] and <1 in [13]. Besides, the Activity is given as 9.4 in data set [6], 6.45 in data set [8] and 7.35 in data set [12]. In addition, the MNTC in [1] came out at 400 µg/mL; in data set [14], 10000 µg/mL. Also, the results for the MIC in data set [2] and in data set [3] were > 200 µg/mL and 50 µg/mL (≈ 189 µM), respectively.
